Reference: ChEMBL document CHEMBL3352734, “Reniochalistatins A-E, cyclic peptides from the marine sponge Reniochalina stalagmitis” (J Nat Prod, 2014)
The source made the active and inactive calls. No cut-off for these calls is given here. Peptide text beside a SMILES is read from it.

Assays:
Type in all cases: functional, cell-based
HepG2 = experiment: Cytotoxicity against human HepG2 cells after 72 hrs by MTS assay; details: for IC50: HepG2, 72 h
Procedure, shortened: (§1)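 HeLa (cervical) and HepG2 (hepatoma) cells kept in high-glucose DMEM with 10% FBS, 5% CO2, 37 °C. Plated at 1 × 10^4 cells/well for 24 h, then treated with graded sample concentrations for 72 h. Viability by MTS reduction over 2 h, measured at 490 nm with 690 nm reference.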

MGC-803 = experiment: Cytotoxicity against human MGC803 cells after 72 hrs by MTS assay; details: for IC50: MGC-803, 72 h
Procedure, shortened: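 Gastric MGC-803 line maintained in RPMI-1640 plus 10% FBS, 37 °C, 5% CO2. Cells seeded at 1 × 10^4/well, incubated 24 h, then given medium with varying sample concentrations for 72 h. After 2 h with MTS, absorbance taken at 490 nm (reference 690 nm).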

HL-60 = experiment: (§2) Cytotoxicity against human HL60 cells after 72 hrs by MTS assay
Procedure, shortened: (§3)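 HL-60 (human leukemia) grown in RPMI-1640 with 20% FBS at 37 °C, 5% CO2. Seeded at 1 × 10^4 cells/well and left 24 h, then exposed to a range of sample concentrations for 72 h. MTS added for 2 h; absorbance read at 490 nm against a 690 nm reference.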

HeLa = experiment: Cytotoxicity against human HeLa cells after 72 hrs by MTS assay; procedure, shortened: as §1
[1] = as §2; details: HL-60, 72 h; procedure, shortened: as §3
RPMI-8226 = experiment: Cytotoxicity against human RPMI8226 cells after 72 hrs by MTS assay; details: RPMI-8226, 72 h

| SMILES | inhibition (HepG2) | inhibition (MGC-803) | inhibition (HL-60) | inhibition (HeLa) | IC50 (HepG2) [nM] | IC50 (MGC-803) [nM] | IC50 [1] [nM] | IC50 (HeLa) [nM] | IC50 (RPMI-8226) [nM] |
| --- | --- | --- | --- | --- | --- | --- | --- | --- | --- |
| CC[C@H](C)[C@@H]1NC(=O)[C@H](Cc2ccccc2)NC(=O)[C@@H]2CCCN2C(=O)[C@H](Cc2ccccc2)NC(=O)[C@@H]2CCCN2C(=O)[C@@H]2CCCN2C(=O)[C@H](Cc2ccccc2)NC1=O (cyclo(FIFPPFP)) | inactive | inactive | inactive | inactive | – | – | – | – | – |
| CC[C@H](C)[C@@H]1NC(=O)[C@@H]2CCCN2C(=O)[C@H](CC(C)C)NC(=O)[C@@H]2CCCN2C(=O)[C@H](CC(C)C)NC(=O)[C@H](Cc2ccc(O)cc2)NC(=O)[C@H](Cc2ccccc2)NC1=O (cyclo(FYLPLPI)) | inactive | inactive | inactive | inactive | – | – | – | – | – |
| COc1cccc2c1C(=O)c1c(O)c3c(c(O)c1C2=O)C[C@@](O)(C(=O)CO)C[C@@H]3O[C@H]1C[C@H](N)[C@H](O)[C@H](C)O1 [DOXORUBICIN] | – | – | – | – | 400 | 100 | 200 | 500 | – |
| CC[C@H](C)[C@@H]1NC(=O)[C@H](C(C)C)NC(=O)[C@H](CC(N)=O)NC(=O)[C@@H]2CCCN2C(=O)[C@H](CC(C)C)NC(=O)[C@H](CC(C)C)NC(=O)[C@@H]2CCCN2C1=O (cyclo(IPLLPNV)) | inactive | inactive | inactive | inactive | – | – | – | – | – |
| CC[C@H](C)[C@@H]1NC(=O)[C@@H]2CCCN2C(=O)[C@H](Cc2ccccc2)NC(=O)[C@H](Cc2ccc(O)cc2)NC(=O)[C@H]([C@@H](C)CC)NC(=O)[C@@H]2CCCN2C(=O)[C@H](Cc2ccccc2)NC1=O (cyclo(FPIFPIY)) | inactive | inactive | inactive | inactive | – | – | – | – | – |
| CC[C@H](C)[C@@H]1NC(=O)[C@H](C(C)C)NC(=O)[C@@H]2CCCN2C(=O)[C@H](Cc2c[nH]c3ccccc23)NC(=O)[C@H](CC(C)C)NC(=O)[C@@H]2CCCN2C(=O)[C@H]([C@@H](C)CC)NC(=O)[C@@H]2CCCN2C1=O (cyclo(IPIPLWPV)) | – | – | – | – | > 20000 | 9700 | > 20000 | 17300 | 4900 |
